This note sets out measurements from ChEMBL document CHEMBL1833848, “New betulinic acid derivatives as potent proteasome inhibitors” (Bioorg Med Chem Lett, 2011).

Assay [1] in a line: Inhibition of human 20S proteasome chymotrypsin-like activity using Suc-Leu-Leu-Val-Tyr-AMC fluorogenic substrate by fluorimetry. An outline of the steps: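 IC50 values are the averages of three independent experiments.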
The species entered for assay [2] is Homo sapiens. Nature of the assay: Ratio of lactacystin IC50 to compound IC50 for human 20S proteasome.
Assay [3] is filed under the species Homo sapiens. Nature of the assay: Ratio of LLM-F IC50 to compound IC50 for human 20S proteasome.
The species named for assay [4] is Homo sapiens. In words: Ratio of bevirimat IC50 to compound IC50 for human 20S proteasome.
The subject of assay [5] is Human immunodeficiency virus 1. In words: Antiviral activity against drug-resistant HIV1 isolate. It is filed as functional, organism-based.
Assay [6] is described as follows: Inhibition of human 20S proteasome trypsin-like activity using Bz-VGR-AMC fluorogenic substrate by fluorimetry.
The species entered for assay [7] is Homo sapiens. Nature of the assay: Inhibition of human 20S proteasome caspase-like activity using (Z)-LLE-bNA fluorogenic substrate by fluorimetry.
The test system of assay [8] is Human immunodeficiency virus 1. In words: Antiviral activity against HIV1. It is filed as functional, organism-based.

Active and inactive are the calls of the source. No cut-off for these calls is given here. Where a SMILES comes first, the peptide text is derived from it.

For `CSCC[C@@H](C=O)NC(=O)[C@H](CC(C)C)NC(=O)[C@H](CC(C)C)NC(C)=O` (Ac-Leu-Leu-Met-aldehyde), in assay [1], half-maximal inhibition (IC50) required 5.25 µM.

In the case of `C=C(C)[C@@H]1CC[C@]2(C(=O)O)CC[C@]3(C)[C@H](CC[C@H]4C3(C)CC[C@H]3C(C)(C)[C@@H](OC(=O)C5CC=CCC5C(=O)O)CC[C@@]34C)[C@@H]12` (single isomer, unassigned), the IC50 in assay [1] was 2.96 µM. In turn, `C=C(C)[C@@H]1CC[C@]2(C(=O)NCCCCCCCC(=O)N[C@@H](CC(C)C)[C@H](O)CC(=O)O)CC[C@]3(C)[C@H](CC[C@H]4C3(C)CC[C@H]3C(C)(C)[C@@H](O)CC[C@@]34C)[C@@H]12` (single isomer, unassigned) came in with an IC50 in assay [1] greater than 40 µM. In turn, `C=C(C)[C@@H]1CC[C@]2(C(=O)O)CC[C@]3(C)[C@H](CC[C@H]4C3(C)CC[C@H]3C(C)(C)[C@@H](OC(=O)c5cc(OC)c(OC)c(OC)c5)CC[C@@]34C)[C@@H]12` (single isomer, unassigned) gave an IC50 in assay [1] greater than 40 µM. Consider `C=C(C)[C@@H]1CC[C@]2(C(=O)O)CC[C@]3(C)[C@H](CC[C@H]4C3(C)CC[C@H]3C(C)(C)[C@@H](OC(=O)c5ccc6c(c5)OCO6)CC[C@@]34C)[C@@H]12` (single isomer, unassigned), for which, in assay [1], the IC50 was greater than 40 µM. On to `C=C(C)[C@@H]1CC[C@]2(C(=O)O)CC[C@]3(C)[C@H](CC[C@H]4C3(C)CC[C@H]3C(C)(C)[C@@H](OC(=O)c5cc(OC)c(OC)cc5OC)CC[C@@]34C)[C@@H]12` (single isomer, unassigned), for which 10.9 µM corresponded to half-maximal inhibition in assay [1] (IC50). In the case of `C=C(C)[C@@H]1CC[C@]2(C(=O)O)CC[C@]3(C)[C@H](CC[C@H]4C3(C)CC[C@H]3C(C)(C)[C@@H](OC(=O)c5ccc(OC)c(OC)c5)CC[C@@]34C)[C@@H]12` (single isomer, unassigned), in assay [1], the 50% inhibitory concentration (IC50) is greater than 40 µM.

In assay [1], `C=C(C)[C@@H]1CC[C@]2(C(=O)O)CC[C@]3(C)[C@H](CC[C@H]4C3(C)CC[C@H]3C(C)(C)[C@@H](OC(=O)c5ccccc5Br)CC[C@@]34C)[C@@H]12` (single isomer, unassigned) gave an IC50 of 7.99 µM. In turn, `C=C(C)[C@@H]1CC[C@]2(C(=O)O)CC[C@]3(C)[C@H](CC[C@H]4C3(C)CC[C@H]3C(C)(C)[C@@H](OC(=O)c5ccc(Br)cc5)CC[C@@]34C)[C@@H]12` (single isomer, unassigned) registered an IC50 in assay [1] greater than 40 µM. In assay [1], `C=C(C)[C@@H]1CC[C@]2(C(=O)O)CC[C@]3(C)[C@H](CC[C@H]4C3(C)CC[C@H]3C(C)(C)[C@@H](OC(=O)c5cccc(Br)c5)CC[C@@]34C)[C@@H]12` (single isomer, unassigned) showed an IC50 of 7.05 µM. For the compound `C=C(C)[C@@H]1CC[C@]2(C(=O)O)CC[C@]3(C)[C@H](CC[C@H]4C3(C)CC[C@H]3C(C)(C)[C@@H](OC(=O)Cc5cccc(CC(=O)O)c5)CC[C@@]34C)[C@@H]12` (single isomer, unassigned), the Ratio IC50 in the assay listed under Homo sapiens [2] came to 4; in the assay listed under Homo sapiens [3], 4; in the assay filed under Homo sapiens [4], 6. Moreover, the IC50 in assay [1] was found to be 1.42 µM. In the case of `C=C(C)[C@@H]1CC[C@]2(C(=O)O)CC[C@]3(C)[C@H](CC[C@H]4C3(C)CC[C@H]3C(C)(C)[C@@H](OC(=O)COCC(=O)O)CC[C@@]34C)[C@@H]12` (single isomer, unassigned), in assay [1], the IC50 was greater than 40 µM. Consider `C=C(C)[C@@H]1CC[C@]2(C(=O)N[C@@H](CC(C)C)C(=O)O)CC[C@]3(C)[C@H](CC[C@H]4C3(C)CC[C@H]3C(C)(C)[C@@H](O)CC[C@@]34C)[C@@H]12` (single isomer, unassigned), for which the IC50 in assay [1] was greater than 40 µM. The compound `C=C(CBr)[C@@H]1CC[C@]2(C(=O)N[C@@H](CC(C)C)C(=O)O)CC[C@]3(C)[C@H](CC[C@H]4C3(C)CC[C@H]3C(C)(C)[C@@H](O)CC[C@@]34C)[C@@H]12` (single isomer, unassigned) gave an IC50 in assay [1] of 5.85 µM. Turning to `C=C(COCCC)[C@@H]1CC[C@]2(C(=O)N[C@@H](CC(C)C)C(=O)O)CC[C@]3(C)[C@H](CC[C@H]4C3(C)CC[C@H]3C(C)(C)[C@@H](O)CC[C@@]34C)[C@@H]12` (single isomer, unassigned), in assay [1], the IC50 was 3.67 µM.

Compound `C=C(COCCc1ccc(F)cc1)[C@@H]1CC[C@]2(C(=O)N[C@@H](CC(C)C)C(=O)O)CC[C@]3(C)[C@H](CC[C@H]4C3(C)CC[C@H]3C(C)(C)[C@@H](O)CC[C@@]34C)[C@@H]12` (single isomer, unassigned) showed an IC50 in assay [1] of 2.4 µM. Take `C=C(COCCc1ccc(Cl)cc1)[C@@H]1CC[C@]2(C(=O)N[C@@H](CC(C)C)C(=O)O)CC[C@]3(C)[C@H](CC[C@H]4C3(C)CC[C@H]3C(C)(C)[C@@H](O)CC[C@@]34C)[C@@H]12` (single isomer, unassigned): the Ratio IC50 in the assay filed under Homo sapiens [2] and in the assay listed under Homo sapiens [3] was 3 each time. Further, in assay [1], 1.8 µM corresponded to half-maximal inhibition (IC50). `C=C(COCCN1CCOCC1)[C@@H]1CC[C@]2(C(=O)N[C@@H](CC(C)C)C(=O)O)CC[C@]3(C)[C@H](CC[C@H]4C3(C)CC[C@H]3C(C)(C)[C@@H](O)CC[C@@]34C)[C@@H]12` (single isomer, unassigned): in assay [1], the IC50 turned out to be 3.13 µM.

Take `C=C(COCCc1ccccc1)[C@@H]1CC[C@]2(C(=O)N[C@@H](CC(C)C)C(=O)O)CC[C@]3(C)[C@H](CC[C@H]4C3(C)CC[C@H]3C(C)(C)[C@@H](O)CC[C@@]34C)[C@@H]12` (single isomer, unassigned): the IC50 in assay [1] was determined as 2.47 µM. In the case of `C=C(COCCc1ccc(OC)cc1)[C@@H]1CC[C@]2(C(=O)N[C@@H](CC(C)C)C(=O)O)CC[C@]3(C)[C@H](CC[C@H]4C3(C)CC[C@H]3C(C)(C)[C@@H](O)CC[C@@]34C)[C@@H]12` (single isomer, unassigned), in assay [1], inhibition was half-maximal at 3.34 µM (IC50). Consider `C=C(COCC)[C@@H]1CC[C@]2(C(=O)N[C@@H](CC(C)C)C(=O)O)CC[C@]3(C)[C@H](CC[C@H]4C3(C)CC[C@H]3C(C)(C)[C@@H](O)CC[C@@]34C)[C@@H]12` (single isomer, unassigned), for which the IC50 in assay [1] was found to be 13.2 µM. `C=C(COCCc1ccc(Br)cc1)[C@@H]1CC[C@]2(C(=O)N[C@@H](CC(C)C)C(=O)O)CC[C@]3(C)[C@H](CC[C@H]4C3(C)CC[C@H]3C(C)(C)[C@@H](O)CC[C@@]34C)[C@@H]12` (single isomer, unassigned): the Ratio IC50 in the assay filed under Homo sapiens [2] and in the assay filed under Homo sapiens [3] was 3 each time. Inhibition in assay [1] was half-maximal at 1.56 µM (IC50). In assay [1], `C=C(C)[C@@H]1CC[C@]2(C(=O)O)CC[C@]3(C)[C@H](CC[C@H]4C3(C)CC[C@H]3C(C)(C)[C@@H](OC(=O)c5ccccc5)CC[C@@]34C)[C@@H]12` (single isomer, unassigned) displayed an IC50 of 11.1 µM. For `C=C(C)[C@@H]1CC[C@]2(C(=O)O)CC[C@]3(C)[C@H](CC[C@@H]4[C@@]5(C)CC[C@H](OC(=O)CC(C)(C)C(=O)O)C(C)(C)[C@@H]5CC[C@]43C)[C@@H]12` [BEVIRIMAT], the EC50 in assay [5] and in assay [8] was less than 0.01 µM in each case. The IC50 is 26.3 µM in assay [6] and 9.2 µM in assay [1]. In addition, in the assay filed under Homo sapiens [7], the inhibition entry is “inactive”.
